# Publication PMC6525002 (Cancer Management and Research, 2019)
# Legend:
# [1] = Phase Ib pharmacokinetics, single dose; format: in vivo, human
# Outline: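 Blood collected on Day 1 at 0.05 h before the first oral dose and 0.5, 1, 1.5, 2, 4, 6, 8, 10, 12 and 24 h after. Test compound quantified by LC-MS using multiple reaction monitoring, LLOQ 1 ng/mL. Cmax, AUC, CL, t1/2 and related parameters were derived from individual concentration-time profiles and summarised descriptively.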
# [2] = Phase Ib pharmacokinetics, multi-dosing; format: in vivo, human
# Outline: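 Oral test compound, flat doses twice daily for 28 days. Plasma sampled before the first daily dose on Days 8, 9, 10, 22 and 29. On Day 15, sampling ran 0.05 h predose and 0.5, 1, 1.5, 2, 4, 6, 8, 10 and 12 h post-dose. Assay by LC-MS with multiple reaction monitoring, LLOQ 1 ng/mL. Parameters were calculated from individual concentration-time profiles.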
# human A431 tumor cells = settings: in vitro, cells with high expression of EGFR; cited from earlier work
# [3] = single dose 100 mg, N=2, mean ± SD
# [4] = single dose 200 mg, N=3, mean ± SD
# [5] = single dose 300 mg, N=3, mean ± SD
# [6] = single dose 400 mg, N=15, mean ± SD
# [7] = single dose 500 mg, N=12, mean ± SD
# [8] = single dose 650 mg, N=6, mean ± SD
# [9] = multi-dosing 100 mg twice daily, N=2
# [10] = multi-dosing 100 mg twice daily, N=2, mean±SD
# [11] = multi-dosing 200 mg twice daily, N=3, mean±SD
# [12] = multi-dosing 300 mg twice daily, N=3, mean±SD
# [13] = multi-dosing 400 mg twice daily, N=15, mean±SD
# [14] = multi-dosing 500 mg twice daily, N=12, mean±SD
# [15] = multi-dosing 650 mg twice daily, N=6, mean±SD
substance,measurement,setting,value
simotinib,bioavailability,[1]; orally administered,good bioavailability
same,Tmax,"[1]; single dose 100 mg, N=2",1.8 (1.5–2.0) h
same,AUC0-last,[1]; [3],405.6 ± 94.8 ng·h/mL
same,AUC0-∞,[1]; [3],466.2 ± 129.9 ng·h/mL
same,CL,[1]; [3],223.1 ± 62.2 L/h
same,Cmax,[1]; [3],56.5 ± 18.2 ng/mL
same,T1/2,[1]; [3],5.3 ± 0.3 h
same,Vd,[1]; [3],"1,704.0±385.8 L"
same,Tmax,"[1]; single dose 200 mg, N=3",2.0 (2.0–2.0) h
same,AUC0-last,[1]; [4],"2,339.6±479.9 ng•hr/mL"
same,AUC0-∞,[1]; [4],"2,955.0±564.0 ng•hr/mL"
same,CL,[1]; [4],68.9 ± 13.2 L/h
same,Cmax,[1]; [4],333.0 ± 35.4 ng/mL
same,T1/2,[1]; [4],12.2 ± 3.5 h
same,Vd,[1]; [4],"1,250.1±579.7 L"
same,Tmax,"[1]; single dose 300 mg, N=3",1.5 (1.5–2.0) h
same,AUC0-last,[1]; [5],"2,814.0±764.5 ng•hr/mL"
same,AUC0-∞,[1]; [5],"3,243.8±776.1 ng•hr/mL"
same,CL,[1]; [5],95.2 ± 22.8 L/h
same,Cmax,[1]; [5],552.5 ± 388.2 ng/mL
same,T1/2,[1]; [5],9.2 ± 1.0 h
same,Vd,[1]; [5],"1,286.1±438.6 L"
same,Tmax,"[1]; single dose 400 mg, N=15",2.0 (1.0–8.0) h
same,AUC0-last,[1]; [6],"3,581.9±1,868.5 ng•hr/mL"
same,AUC0-∞,[1]; [6],"4,962.1±3,141.7 ng•hr/mL"
same,CL,[1]; [6],127.4 ± 117.6 L/h
same,Cmax,[1]; [6],566.4 ± 372.0 ng/mL
same,T1/2,[1]; [6],13.3 ± 6.3 h
same,Vd,[1]; [6],"2,097.2±1,506.8 L"
same,Tmax,"[1]; single dose 500 mg, N=12",1.8 (0.5–4.0) h
same,AUC0-last,[1]; [7],"3,791.0±2,741.1 ng•hr/mL"
same,AUC0-∞,[1]; [7],"6,483.8±5,008.4 ng•hr/mL"
same,CL,[1]; [7],200.5 ± 300.1 L/h
same,Cmax,[1]; [7],514.5 ± 316.4 ng/mL
same,T1/2,[1]; [7],28.0 ± 33.8 h
same,Vd,[1]; [7],"7,166.6±12,246.1 L"
same,Tmax,"[1]; single dose 650 mg, N=6",2.0 (1.0–6.0) h
same,AUC0-last,[1]; [8],"4,652.1±3,442.1 ng•hr/mL"
same,AUC0-∞,[1]; [8],"7,648.4±3,028.7 ng•hr/mL"
same,CL,[1]; [8],97.7 ± 39.2 L/h
same,Cmax,[1]; [8],828.5 ± 849.0 ng/mL
same,T1/2,[1]; [8],29.7 ± 32.2 h
same,Vd,[1]; [8],"3,873.8±3,378.1 L"
same,"time to Cmax, range over doses","[1]; single dose, all doses",1.5 to 2.0 h
same,"T1/2, range over doses",[2]; 200–650 mg doses,8 to 13 h
same,AUC0-∞,[2]; [9],956.9 ng·h/mL
same,CL,[2]; [9],148.5 L/h
same,T1/2,[2]; [9],6.2 h
same,Tmax,[2]; [9],1.0(0–2.0) h
same,Vd,[2]; [9],1323.3 L
same,AUC0-last,[2]; [10],920.4 ± 349.2 ng·h/mL
same,Cavg,[2]; [10],76.7 ± 29.1 ng/mL
same,Cmax,[2]; [10],130.3 ± 70.3 ng/mL
same,Cmin,[2]; [10],54.5 ± 32.1 ng/mL
same,Tmax,"[2]; multi-dosing 200 mg twice daily, N=3",4.0 (2.0–4.0) h
same,AUC0-last,[2]; [11],"3,940.9±2,689.0 ng•hr/mL"
same,AUC0-∞,[2]; [11],"6,571.6±3,241.2 ng•hr/mL"
same,CL,[2]; [11],66.1 ± 45.1 L/h
same,Cavg,[2]; [11],328.4 ± 224.1 ng/mL
same,Cmax,[2]; [11],447.0 ± 258.8 ng/mL
same,Cmin,[2]; [11],207.0 ± 152.7 ng/mL
same,T1/2,[2]; [11],9.6 ± 4.2 h
same,Vd,[2]; [11],"1,050.0±1,020.6 L"
same,Tmax,"[2]; multi-dosing 300 mg twice daily, N=3",1.5 (1.0–2.0) h
same,AUC0-last,[2]; [12],"6,013.9±3,058.1 ng•hr/mL"
same,AUC0-∞,[2]; [12],"9,728.6±1,648.2 ng•hr/mL"
same,CL,[2]; [12],57.3 ± 29.1 L/h
same,Cavg,[2]; [12],501.2 ± 254.8 ng/mL
same,Cmax,[2]; [12],"1,519.0±1,132.8 ng/mL"
same,Cmin,[2]; [12],288.0 ± 117.4 ng/mL
same,T1/2,[2]; [12],10.4 ± 7.8 h
same,Vd,[2]; [12],"1,019.6±1,077.5 L"
same,Tmax,"[2]; multi-dosing 400 mg twice daily, N=15",2.0 (0–8.0) h
same,AUC0-last,[2]; [13],"5,245.7±2,194.4 ng•hr/mL"
same,AUC0-∞,[2]; [13],"10,577.7±5,867.6 ng•hr/mL"
same,CL,[2]; [13],99.5 ± 70.4 L/h
same,Cavg,[2]; [13],437.1 ± 182.9 ng/mL
same,Cmax,[2]; [13],767.9 ± 338.1 ng/mL
same,Cmin,[2]; [13],251.6 ± 127.0 ng/mL
same,T1/2,[2]; [13],13.0 ± 11.8 h
same,Vd,[2]; [13],"2,000.6±3,169.6 L"
same,Tmax,"[2]; multi-dosing 500 mg twice daily, N=12",1.8 (1.0–6.0) h
same,AUC0-last,[2]; [14],"7,819.8±1,942.3 ng•hr/mL"
same,AUC0-∞,[2]; [14],"12,780.6±3,894.7 ng•hr/mL"
same,CL,[2]; [14],67.7 ± 17.2 L/h
same,Cavg,[2]; [14],651.6 ± 161.9 ng/mL
same,Cmax,[2]; [14],"1,396.0±534.8 ng/mL"
same,Cmin,[2]; [14],378.3 ± 132.0 ng/mL
same,T1/2,[2]; [14],8.4 ± 2.8 h
same,Vd,[2]; [14],811.3 ± 326.9 L
same,Tmax,"[2]; multi-dosing 650 mg twice daily, N=6",2.0 (1.5–8) h
same,AUC0-last,[2]; [15],"4,615.7±1,599.7 ng•hr/mL"
same,AUC0-∞,[2]; [15],"8,193.3±3,211.2 ng•hr/mL"
same,CL,[2]; [15],156.3 ± 55.6 L/h
same,Cavg,[2]; [15],384.6 ± 133.3 ng/mL
same,Cmax,[2]; [15],650.8 ± 234.7 ng/mL
same,Cmin,[2]; [15],214.3 ± 84.8 ng/mL
same,T1/2,[2]; [15],9.2 ± 1.9 h
same,Vd,[2]; [15],"2,021.8±635.7 L"
same,"time to maximum concentration, range over doses","[2]; multiple dosing, 300, 400, 500, and 650 mg doses",1.5 to 2.0 h
same,inhibition of growth of human A431 tumor cells,human A431 tumor cells,inhibits in a dose-dependent manner
